Assay outcomes (PubChem BioAssay)
Only some compounds are listed: those with a hit (about 1.8% of all), similar ones and a draw of the others.
CCR6 antag – blocks CCL20-driven beta-arrestin recruitment at human CCR6 | P51684 | CHO-K1 CCR6 PathHunter beta-arrestin, luminescence, CCL20-stimulated | inhibition, % at 20 µM | hit rate 0.49% among 340,000 | AID 493098;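 active = compounds whose inhibition of the agonist-driven luminescence signal at 20 µM reaches about 50%, limit read from the data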;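 also: cells stimulated with CCL20 at 14 nM final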
Beta2AR agonist – human beta-2 adrenergic receptor agonism by FAP; Am2.2-beta2AR cells, FAP receptor internalization, flow cytometry; AID 504454; P07550; hit rate 0.43% among 340,000; response, % (no concentration beside the values);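 active = response above a set limit, near 3 SD of response in nonfluorescent compounds, cut at about 42% in these data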
EBI2 antag – antagonists of human EBI2 receptor. P32249. AID 651636. EBI2 beta-arrestin recruitment, luminescence, 7a,25-OHC stimulated. inhibition, % at 5 µM. hit rate 0.81% among 360,000; in the data active = inhibition above about 38%;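 also: enzyme fragment complementation signal reports receptor beta-arrestin coupling in cells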
Target sequence (P32249 whole entry, looked up, the tested form may be a part): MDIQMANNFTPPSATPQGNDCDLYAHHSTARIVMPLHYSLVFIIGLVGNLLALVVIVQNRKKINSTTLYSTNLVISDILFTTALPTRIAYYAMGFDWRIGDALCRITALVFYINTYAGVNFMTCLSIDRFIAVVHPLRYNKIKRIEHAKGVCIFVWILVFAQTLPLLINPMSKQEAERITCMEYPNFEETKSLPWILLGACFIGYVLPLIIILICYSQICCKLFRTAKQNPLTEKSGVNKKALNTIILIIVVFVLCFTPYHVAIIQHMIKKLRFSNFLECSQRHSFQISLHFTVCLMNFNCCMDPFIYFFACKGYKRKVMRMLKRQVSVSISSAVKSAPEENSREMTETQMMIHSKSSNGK
CXCR6 block – blocks human CXCR6 beta-arrestin recruitment; O00574; CHO-K1 PathHunter CXCR6 beta-arrestin, luminescence; inhibition, % at 20 µM; hit rate 0.36% among 360,000; in the data active = inhibition above about 34%, passing the limit was not always enough;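 also: antagonist mode with CXCL16 agonist at 10 nM final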
APJ ag – activates the human apelin receptor APJ; CHO-K1 APJ PathHunter beta-arrestin, luminescence; 0% DMSO wells, 100% apelin; hit rate 0.11% among 330,000; activation, % at 20 µM;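 active = activation more than six SD over the plate average, tested at 20 µM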
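Test system: CHO-K1 APJ beta-arrestin complementation cell line. Amount: cell density 1000 per well. Controls: DMSO negative, 10 nM Apelin-13 positive. Signal: luminescent beta-gal fragment complementation, chemiluminescent substrate. Read-out basis: agonist-driven arrestin binding to APJ. Timing: compound stimulation 90 min at 25 °C, detection 60 min.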
APJ antag – blocks the human apelin receptor APJ; P35414; CHO-K1 APJ beta-arrestin complementation, luminescence; inhibition, % at 20 µM; hit rate 0.32% among 330,000;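 active = inhibition above about 40% at 20 µM, limit read from the data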;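 also: cells challenged with 10 nM apelin-13 agonist together with compound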
APJ antag conf – APJ receptor antagonism confirmation; hit rate 66% among 950; shares compounds with APJ antag; APJ beta-arrestin recruitment, luminescence, antagonist mode; AID 2766; inhibition, % at 20 µM; in the data active = inhibition above about 50%
Each line names hits and unclear results; the compound was inactive in the other large screens (follow-up assays come after a bar, where shown).

CCNC(=S)NNC(=S)NCc1ccccc1	none
Cc1nn(CCC(=O)NNC(=S)Nc2ccc([N+](=O)[O-])cc2)c(C)c1[N+](=O)[O-]	APJ antag 49 | APJ antag conf 87
Cc1nn(CCC(=O)NNC(=S)Nc2ccc(F)cc2)c(C)c1Br	APJ antag 52 | APJ antag conf 108
CC(C)NC(=S)N/N=C1\CCCCC1C1CCCCC1 (configuration not stated)	CCR6 antag 85, APJ antag 43 | APJ antag conf 85
CC1=C(C(=O)N2CCOCC2)CC(CC(=O)NCCCN(C)C)C(=O)N1CCCN1CCCC1=O (configuration not stated)	none (no result: CCR6 antag, Beta2AR agonist, APJ ag, APJ antag)
CCc1ccc(C(=O)NNc2ccc(Cl)cc2)cc1	APJ antag 51 | APJ antag conf 60
CC(C)OCCCn1c(=N)c(S(=O)(=O)c2ccccc2)cc2c(=O)n3ccccc3nc21	APJ antag 43 | APJ antag conf inactive
C1C2CC3C1C3C2=NN=C1C2CC3C(C2)C13	none (no result: CCR6 antag, Beta2AR agonist, APJ ag, APJ antag)
CSc1cccc(N=C2C(=O)Nc3ccccc32)c1	CCR6 antag 54, APJ antag 45 | APJ antag conf 110
CC(C)Cn1c(N)c(C(=O)CSc2nnc(C3CC3)n2C2CC2)c(=O)n(C)c1=O	none
Cc1n[nH]c(C)c1S(=O)(=O)N1CCC(C(=O)N2CCn3c2nc2ccccc23)CC1	CCR6 antag 73, CXCR6 block 52, APJ antag 66 | APJ antag conf 100
Cc1ccccc1Cn1c(C)c(C(=O)NCC(C)C)sc1=O	none (no result: CCR6 antag, Beta2AR agonist, APJ ag, APJ antag)
Cc1nc([N+](=O)[O-])c(Br)n1CC(=O)c1ccccc1	none
COc1cccc(N2CCN(C(=O)c3ccccc3SCC(=O)NCc3ccco3)CC2)c1	none
C=CCN1C(=O)c2ccc(C(=O)N3CCN(S(=O)(=O)c4cccc(F)c4)CC3)cc2C1=O	none
COC(=O)[C@@H](Cc1ccccc1)NC(=O)Cn1cc(C)c(=O)[nH]c1=O	none (no result: APJ ag, APJ antag)
O=C(COc1ccccc1)OCC(=O)c1ccc(S(=O)(=O)N2CCCCC2)cc1	CCR6 antag 68, CXCR6 block 42, APJ antag 85 | APJ antag conf 116
Cc1ccc(-c2csc(NC(=O)C3=COCCO3)n2)cc1	none
CCNC(=S)NNc1nnc(-c2ccccc2)c(-c2ccccc2)n1	APJ antag 49 | APJ antag conf 90
COc1cc(OC)cc(C(=O)OCC(=O)c2ccc(S(=O)(=O)N3CCCCC3)cc2)c1	none (no result: Beta2AR agonist)
Cc1cccc2cc3c(N)c(C(=O)N4CCOCC4)sc3nc12	APJ antag 51 | APJ antag conf inactive
COc1cc(NS(=O)(=O)c2ccc(N/C=C(\C#N)c3nc4cc(Cl)ccc4o3)cc2)nc(OC)n1	APJ antag 41 | APJ antag conf inactive
CCOc1ccc2nc(N=NC3=C(O)CC(C)(C)CC3=O)sc2c1	APJ antag 41 | APJ antag conf 51
O=[N+]([O-])c1cccc(/C=N/NS(=O)(=O)c2ccccc2)c1	APJ antag 65 | APJ antag conf 68
CCOc1cc(/C=C2\NC(=O)NC2=O)cc([N+](=O)[O-])c1O	APJ antag 43 | APJ antag conf inactive
NCc1ccccc1CS(=O)(=O)N1CCOCC1	none
Cc1cccc(C)c1NC(=O)CNC(=O)C(C)NC(C)c1ccccc1Br (configuration not stated)	none
CCCn1c(=O)c(C(=O)Nc2cccc(C)n2)c(O)c2ccccc21	none
Cc1ccc(C(=O)COC(=O)COc2ccccc2[N+](=O)[O-])s1	none
CCN(CC)C(=S)SCC(=O)c1ccccc1	none
Cc1cccc(N=C2C(=O)Nc3c(Cl)cccc32)c1	CCR6 antag 65, APJ antag 63 | APJ antag conf 136
CCSC1(SCC)N=C(N)C2(C#N)C(c3ccc(OC)c(OC)c3OC)C12C#N (configuration not stated)	CCR6 antag 58, APJ antag 51 | APJ antag conf 72
Cc1c(NS(=O)(=O)c2ccc(Cl)c(C(=O)OCC(=O)NCc3ccco3)c2)c(=O)n(-c2ccccc2)n1C	APJ antag 49 | APJ antag conf inactive
O=C(CSc1cccc[n+]1[O-])Nc1cc(Cl)ccc1[N+](=O)[O-]	none
CC(=O)c1ccc(N=C2C(=O)Nc3ccccc32)cc1	CXCR6 block 69, APJ antag 104 | APJ antag conf 155
COC(=O)c1cc(=O)n(Cc2cccs2)c(=Nc2ccc(F)cc2)s1	none
CCCCN(C)C(=O)c1sc(=O)n(Cc2ccc(Cl)c(Cl)c2)c1C	none (no result: CCR6 antag, Beta2AR agonist, APJ ag, APJ antag)
CNS(=O)(=O)c1cccc(C(=O)OCC(=O)c2ccc(S(=O)(=O)N3CCCCC3)cc2)c1	CCR6 antag 53, APJ antag 62 | APJ antag conf 60
CN1CCN(c2ccc(NC(=O)COc3ccccc3[N+](=O)[O-])cc2)CC1	none
O=C(NCC1CCCCC1)C12CN(Cc3ccccc3)CC1C(c1cccc([N+](=O)[O-])c1)=NO2 (configuration not stated)	none
CC(C)(C)c1cccc(Cn2nnc3ccccc32)c1O	none
COc1cccc2cc(C(=O)C3=C(O)C(=O)N(CCN4CCOCC4)C3c3cccs3)oc12 (configuration not stated)	APJ antag 56 | APJ antag conf inactive
Cc1ccc(C)c(S(=O)(=O)N2CCN(C(=O)CCc3c[nH]c4ccccc34)CC2)c1	none
COc1ccccc1OCC(=O)NC1CCSc2ccccc21 (configuration not stated)	none
COc1cc(/C=C2/N=C(C3CCCCC3)OC2=O)cc(OC)c1OC	APJ antag 42 | APJ antag conf inactive
CCc1ccc(NC(=O)c2ccc(C3SCC(=O)N3CCc3ccccc3)cc2)cc1 (configuration not stated)	APJ antag 62 | APJ antag conf inactive
CN(CCCC(=O)O)c1ccc(N=Nc2ccc([N+](=O)[O-])cc2)cc1	CCR6 antag 65, CXCR6 block 56, APJ antag 46 | APJ antag conf 89
O=C(COC(=O)c1ccco1)c1ccc(S(=O)(=O)N2CCCCC2)cc1	APJ antag 57 | APJ antag conf 65
COc1cc2c(cc1OC)C1(CCCC1)CNC2c1cccc([N+](=O)[O-])c1 (configuration not stated)	CCR6 antag 78, CXCR6 block 63, APJ antag 47 | APJ antag conf 78
CC1CCCC(C)N1C(=O)COC(=O)c1n[nH]c(=O)c2ccccc12 (configuration not stated)	none
CC(=O)Nc1ccc(Nc2ncnc3ccccc23)cc1	APJ antag 43 (no result: CCR6 antag, Beta2AR agonist, EBI2 antag, CXCR6 block) | APJ antag conf inactive
CCC(c1nnc(SCC(=O)Nc2cc(S(C)(=O)=O)ccc2Cl)n1Cc1ccccc1)N(C)C (configuration not stated)	none
Clc1ccc2c(N/N=C/c3cccnc3)ccnc2c1	none
